Reference: article PMC3077804 (ACS Chemical Biology, 2010)

Target: T1, AarA (Providencia stuartii, UniProt P46116)
T1 sequence (P46116 1-281): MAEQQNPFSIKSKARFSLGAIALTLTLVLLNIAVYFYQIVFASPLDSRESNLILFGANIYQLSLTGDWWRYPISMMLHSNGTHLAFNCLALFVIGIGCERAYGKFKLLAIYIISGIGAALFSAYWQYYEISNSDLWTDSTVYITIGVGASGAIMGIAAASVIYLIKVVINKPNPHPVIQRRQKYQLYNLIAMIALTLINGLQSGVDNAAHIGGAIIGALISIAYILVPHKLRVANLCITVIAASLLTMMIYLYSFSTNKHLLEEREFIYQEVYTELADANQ
Assay: In vitro fluorescent assay
Assay type: biochemical
Conditions: SAR
Method in brief: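 Fluorogenic KSp21 peptide (600 nM) cleaved at 24−25 °C by 100 nM AarA or 37 nM chymotrypsin. Buffer: 25 mM Hepes pH 7.4, 5 mM EDTA, 5% glycerol, 0.5% DDM and 20% DMSO (final). Compound was preincubated with enzyme for 30 min at 25 °C, and the reaction was started with peptide. Stopped after 50−60 min, still in the linear phase, with 1 M phosphoric acid pH 1.5; fluorescence read.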

Cc1ccc(S(=O)(=O)NC(CCCCN)C(=O)CCl)cc1 (centres unmarked) [TLCK]
inhibitory activity against AarA in the fluorescent assay (in words): inactive

Cc1ccc(S(=O)(=O)N[C@@H](Cc2ccccc2)C(=O)CCl)cc1 [TPCK]
inhibitory activity against AarA in the fluorescent assay (in words): inactive
